Data from ChEMBL document CHEMBL5505959, “Identification of 4-amino-2-Pyridones as new potent PCSK9 inhibitors: From phenotypic hit discovery to in vivo tolerability” (Eur J Med Chem, 2024).
Calls of active or inactive are those of the source. No cut-off for these calls is given here.

Key:
[1] = Toxicity in C57BL/6 mouse assessed as reduction in ALT plasma level at 40 mg/kg, sc measured after 7 days by ELISA method; format: organism-based; conditions: in vivo, 168 h, time 7 day
Summary of the method: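 Male C57BL/6J mice, 3 months old, dosed subcutaneously at 40 mg/kg daily for seven days in Transcutol. Killed under isoflurane 6 h after the final dose. Retro-orbital blood taken into EDTA and spun at 3000 rpm, 4 °C, 10 min. Plasma ALT measured by ELISA kit. Mean ± SEM, n = 5–6 per group.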

HepG2 [2] = experiment: Cytotoxicity against human HepG2 cells assessed as reduction in cell viability at 5 uM measured after 24 hrs by SRB assay relative to control; format: functional
Summary of the method: (§1)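 HepG2 seeded 8000 cells/well in complete MEM; next day medium replaced with 0.4 % FBS medium containing compound or DMSO control. Viability was read by sulforhodamine B assay after 24 h, with absorbance at 570 nm. Dose-response series used 6.25, 12.5, 25, 50 or 100 μM; newer analogues were tested at a fixed 5 μM. Data are mean ± SD of three independent experiments.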

HepG2 [3] = experiment: Induction of LDLR expression in human HepG2 cells by Western blot analysis; format: functional, cell-based
Summary of the method: (§2)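 HepG2 cells were treated overnight or for 24 h, alone or with simvastatin 40 μM. Lysates (1 % NP-40, 150 mM NaCl, 50 mM Tris-HCl pH 7.5) were loaded at 25 µg protein on 4–20 % SDS-PAGE. Blots were probed for proPCSK9, mature PCSK9 and LDLR, and densitometry was normalized to β-actin or GAPDH. Mean ± SD of three independent experiments.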

HepG2 [4] = experiment: Downregulation of proPCSK9 level in human HepG2 cells by Western blot analysis; format: functional, cell-based; summary of the method: as §2
HepG2 [5] = experiment: Downregulation of mature PCSK9 level in human HepG2 cells by Western blot analysis; format: functional, cell-based; summary of the method: as §2
HepG2 [6] = experiment: Downregulation of simvastatin induced PCSK9 expression in human HepG2 cells measured after 24 hrs by Western blot analysis; format: functional, cell-based; summary of the method: as §2
HepG2 [7] = experiment: Downregulation of PCSK9 protein level in human HepG2 cells at 5 uM by Western blot analysis; format: functional, cell-based; summary of the method: as §2
HepG2 [8] = experiment: Downregulation of PCSK9 mRNA level in human HepG2 cells at 6 to 25 uM by qRT-PCR analysis; format: functional, cell-based; conditions: dose 6-25 µM
Summary of the method: (§3)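 Total RNA was taken from treated HepG2 cells for RT-qPCR of PCSK9, FAS and HMG-CoA reductase. Cycling was 50 °C 10 min, 95 °C 2 min, then 40 cycles of 95 °C 5 s and 60 °C 10 s. Relative quantification used ΔΔCt against 18S, corrected for primer efficiency. Mean ± SD of three independent experiments.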

HepG2 [9] = experiment: Cytotoxicity against human HepG2 cells assessed as reduction in cell viability at 100 uM measured after 24 hrs by SRB assay; format: functional, cell-based; summary of the method: as §1
HepG2 [10] = experiment: Effect on HMG-CoA reductase mRNA level in human HepG2 cells at 50 to 100 uM by qRT-PCR analysis; format: functional, cell-based; conditions: dose 50-100 µM; summary of the method: as §3
[11] = Downregulation of mature PCSK9 protein expression in human HepG2 cells at 12.5 uM by Western blot analysis relative to control; format: functional; summary of the method: as §2
HepG2 [12] = experiment: Downregulation of proPCSK9 protein expression in human HepG2 cells at 6.25 uM by Western blot analysis; format: functional, cell-based; summary of the method: as §2
HepG2 [13] = experiment: Inhibition of PCSK9 promotor activity in human HepG2 cells harbouring pGL3-PCSK9-HNF mutant at 6.25 to 12.5 uM incubated for 24 hrs by luciferase assay; format: functional, cell-based; conditions: dose 6.25-12.5 µM
Summary of the method: (§4)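 HepG2 cells were seeded at 8 × 10⁵ per well and transiently transfected with pGL3-PCSK9-D4 (−440 to −94 region), or with SRE- or HNF-mutant constructs. At 48 h post-transfection, cells were treated 24 h with compound or simvastatin 5 μM. Promoter activity was read as luciferase luminescence.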

HepG2 [14] = experiment: Downregulation of mature PCSK9 protein expression in human HepG2 cells at 6.25 uM by Western blot analysis; format: functional, cell-based; summary of the method: as §2
HepG2 [15] = experiment: Inhibition of PCSK9 transcription activity in human HepG2 cells harbouring FLAG tagged PCSK9 at 6.25 to 12.5 uM incubated for 24 hrs by luciferase assay; format: functional, cell-based; conditions: dose 6.25-12.5 µM
HepG2 [16] = experiment: Effect on FAS mRNA level in human HepG2 cells at 6.25 to 25 uM by qRT-PCR analysis; conditions: dose 6.25-25 µM
HepG2 [17] = experiment: Effect on HMG-CoA reductase mRNA level in human HepG2 cells at 6.25 to 25 uM by qRT-PCR analysis; format: functional, cell-based; conditions: dose 6.25-25 µM; summary of the method: as §3
[18] = Downregulation of PCSK9 expression in human HepG2 cells at 6.25 to 12.5 uM by Western blot analysis relative to control; format: functional; conditions: dose 6.25-12.5 µM; summary of the method: as §2
[19] = Downregulation of extracellular PCSK9 level in human HepG2 cells at 6.25 to 12.5 uM under conditioned media by ELISA method relative to control; format: functional; conditions: dose 6.25-12.5 µM
Summary of the method: (§5)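 Secreted PCSK9 was measured in HepG2 conditioned media with a human PCSK9 DuoSet sandwich ELISA. Media were centrifuged at 15000 rpm for 10 min and diluted before reading absorbance at 450 nm. Values were normalized to HepG2 total protein content. Mean ± SD of three independent experiments.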

HepG2 [20] = experiment: Inhibition of basal PCSK9 activity in human HepG2 cells at 6.25 to 12.5 uM incubated for 24 hrs by luciferase assay; format: functional, cell-based; conditions: dose 6.25-12.5 µM; summary of the method: as §4
[21] = Downregulation of proPCSK9 protein expression in human HepG2 cells at 12.5 uM by Western blot analysis relative to control; format: functional; summary of the method: as §2
HepG2 [22] = experiment: Downregulation of PCSK9 level in human HepG2 cells at 6.25 to 12.5 uM under conditioned media by ELISA method; format: functional, cell-based; conditions: dose 6.25-12.5 µM; summary of the method: as §5
HepG2 [23] = experiment: Inhibition of PCSK9 promotor activity in human HepG2 cells harbouring pGL3-PCSK9-SRE mutant at 6.25 to 12.5 uM incubated for 24 hrs by luciferase assay; format: functional, cell-based; conditions: dose 6.25-12.5 µM; summary of the method: as §4
HepG2 [24] = experiment: Downregulation of PCSK9 mRNA level in human HepG2 cells by qRT-PCR analysis; format: functional, cell-based; conditions: dose 6.25-25 µM; summary of the method: as §3
HepG2 [25] = experiment: Induction of LDLR expression in human HepG2 cells at 6.25 incubated for 24 hrs in presence of simvastatin by Western blot analysis; format: functional, cell-based; summary of the method: as §2
[26] = Downregulation of simvastatin induced PCSK9 expression in human HepG2 cells at 12.5 uM by Western blot analysis relative to control; format: functional; summary of the method: as §2
HepG2 [27] = experiment: Inhibition of simvastatin induced PCSK9 activation in human HepG2 cells at 6.25 to 12.5 uM incubated for 24 hrs by luciferase assay; format: functional, cell-based; conditions: dose 6.25-12.5 µM; summary of the method: as §4
[28] = Induction of LDLR expression in human HepG2 cells by measuring fold increase by Western blot analysis; format: functional; summary of the method: as §2
HepG2 [29] = experiment: Effect on proPCSK9 expression in human HepG2 cells by Western blot analysis; format: functional, cell-based; summary of the method: as §2
HepG2 [30] = experiment: Cytotoxicity against human HepG2 cells assessed as reduction in cell viability at 50 to 100 uM measured after 24 hrs by SRB assay; format: functional, cell-based; conditions: dose 50-100 µM; summary of the method: as §1
HepG2 [31] = experiment: Cytotoxicity against human HepG2 cells assessed as reduction in cell viability at 25 uM measured after 24 hrs by SRB assay; format: functional, cell-based; summary of the method: as §1
HepG2 [32] = experiment: Downregulation of PCSK9 mRNA level in human HepG2 cells at 25 uM by qRT-PCR analysis; format: functional, cell-based; summary of the method: as §3
HepG2 [33] = experiment: Cytotoxicity against human HepG2 cells assessed as reduction in cell viability at 6 to 100 uM measured after 24 hrs by SRB assay; format: functional, cell-based; conditions: dose 6-100 µM; summary of the method: as §1

Cc1cc(C(=O)C2=C(O)C(=O)N(CCCN3CCOCC3)C2c2ccncc2)ccc1OCc1ccccc1 (configuration not stated)
Activity [1]: Non-Toxic

COc1ccc(CNc2cc(C)n(Cc3ccc(OC)cc3)c(=O)c2)cc1
Activity (HepG2 [2]): >95%

CC(=O)N(Cc1ccc(C(F)(F)F)cc1)c1cc(C)n(Cc2ccc(C(F)(F)F)cc2)c(=O)c1
Activity (HepG2 [2]): >95%

CCCCCN(C(C)=O)c1cc(C)n(Cc2ccc(C(F)(F)F)cc2)c(=O)c1
Activity (HepG2 [2]): >95%

CCCCCNc1cc(C)n(Cc2ccc(OC)cc2)c(=O)c1
Activity (HepG2 [3]): inactive
Activity (HepG2 [4]): Active
Activity (HepG2 [5]): Active

COc1ccc(CNc2cc(C)n(Cc3ccc(OC)c(OC)c3)c(=O)c2)cc1OC
Activity (HepG2 [2]): >95%

CCCCCNc1cc(C)n(Cc2ccc(C(F)(F)F)cc2)c(=O)c1
Activity (HepG2 [2]): >95%

CCC(C)(C)C(=O)O[C@H]1C[C@@H](C)C=C2C=C[C@H](C)[C@H](CC[C@@H]3C[C@@H](O)CC(=O)O3)[C@H]21
Activity (HepG2 [6]): inactive

CCCCCn1c(C)cc(NCc2ccc(C(F)(F)F)cc2)cc1=O
Activity (HepG2 [2]): >95%

Cc1cc(NCc2ccc(Cl)cc2)cc(=O)n1CCC(C)C
Activity (HepG2 [2]): >95%

CCCCCNc1cc(C)n(CCCCC)c(=O)c1
Activity (HepG2 [7]): Active
Activity (HepG2 [8]): Active
Activity (HepG2 [9]): Active

CCCCCNc1cc(C)n(Cc2ccc(Cl)cc2)c(=O)c1
Activity (HepG2 [10]): Active
Activity [11]: 100%
Activity (HepG2 [12]): inactive
inhibition (HepG2 [13]): inactive
Activity (HepG2 [14]): inactive
inhibition (HepG2 [15]): inactive
Activity (HepG2 [16]): inactive
Activity (HepG2 [17]): inactive
Activity [18]: 65%
Activity [19]: 35.8%
inhibition (HepG2 [20]): inactive
Activity [21]: 100%
Activity (HepG2 [22]): Active
inhibition (HepG2 [23]): inactive
Activity (HepG2 [24]): Dose-Dependent Effect
Activity (HepG2 [25]): Active
Activity [26]: 100%
inhibition (HepG2 [27]): Active

Cc1cc(NCc2ccc(Cl)cc2)cc(=O)n1Cc1ccc(Cl)cc1
Activity (HepG2 [2]): >95%

COc1ccc(Cn2c(C)cc(NC3CCCC3)cc2=O)cc1
Activity (HepG2 [2]): >95%

CCCCCNc1cc(C)n(Cc2ccccc2)c(=O)c1
Activity (HepG2 [2]): >95%

Cc1cc(NCc2ccc(CCC(C)C)cc2)cc(=O)n1Cc1ccc(CCC(C)C)cc1
Activity (HepG2 [2]): >95%
fold change (FC) [28]: 3
Activity (HepG2 [29]): inactive

Cc1cc(NC2CCCC2)cc(=O)n1Cc1ccc(C(F)(F)F)cc1
Activity (HepG2 [2]): >95%

Cc1cc(NCCc2ccccc2)cc(=O)n1Cc1ccc(Cl)cc1
Activity (HepG2 [30]): Active
Activity (HepG2 [31]): inactive
Activity (HepG2 [32]): Active

CCCCCNc1cc(C)n(Cc2cccc(OC)c2OC)c(=O)c1
Activity (HepG2 [2]): >95%

Cc1cc(NCc2ccc(C(F)(F)F)cc2)cc(=O)n1CC(C)C
Activity (HepG2 [2]): >95%

Cc1cc(NCCC(C)C)cc(=O)n1Cc1ccccc1
Activity (HepG2 [2]): >95%

Cc1cc(NCc2ccccc2)cc(=O)n1CCC(C)C
Activity (HepG2 [2]): >95%

COc1cccc(CNc2cc(C)n(Cc3cccc(OC)c3OC)c(=O)c2)c1OC
Activity (HepG2 [2]): >95%

CCCCCn1c(C)cc(NCc2ccc(Cl)cc2)cc1=O
Activity (HepG2 [7]): Active
Activity (HepG2 [8]): Active
Activity (HepG2 [33]): inactive

CCCCCn1c(C)cc(NCc2ccccc2)cc1=O
Activity (HepG2 [2]): >95%
